{"data": "Experimental data collected from several papers", "PIK3CA H1047L": "Phosphatidylinositol 4,5-bisphosphate 3-kinase catalytic subunit alpha isoform (PIK3CA, Homo sapiens, UniProt P42336, H1047L)", "PIK3CA E542K": "Phosphatidylinositol 4,5-bisphosphate 3-kinase catalytic subunit alpha isoform (PIK3CA, Homo sapiens, UniProt P42336, E542K)", "PIK3CA": "Phosphatidylinositol 4,5-bisphosphate 3-kinase catalytic subunit alpha isoform (PIK3CA, Homo sapiens, UniProt P42336)", "PIK3CA E545K": "Phosphatidylinositol 4,5-bisphosphate 3-kinase catalytic subunit alpha isoform (PIK3CA, Homo sapiens, UniProt P42336, E545K)", "PIK3CA H1047Y": "Phosphatidylinositol 4,5-bisphosphate 3-kinase catalytic subunit alpha isoform (PIK3CA, Homo sapiens, UniProt P42336, H1047Y)", "note": "Compare with care: the assays were run in different laboratories."}
{"SMILES": "F[C@@H]1CCN(c2nccc(-c3cnn4ncccc34)n2)C1", "target": "PIK3CA H1047L", "observed": "binding", "tested at": "1 µM", "measurement": "remaining binding", "result": "100%"}
{"SMILES": "CC(=O)Oc1ccc(-c2coc3c4c(c(CC=C(C)C)c(OC(C)=O)c3c2=O)OC(C)(C)C=C4)cc1OC(C)=O", "target": "PIK3CA E542K", "observed": "enzyme activity", "mode": "inhibitor", "technique": "ADP detection", "tested at": "10 µM", "measurement": "remaining activity", "result": "46.1%"}
{"SMILES": "CCS(=O)(=O)c1cc2cc(C[C@@](O)(CC(C)(C)c3ccc(F)cc3C(N)=O)C(F)(F)F)[nH]c2cn1", "target": "PIK3CA H1047L", "observed": "cell-free assay", "technique": "competition with immobilised ligand", "tested at": "1 µM", "measurement": "remaining binding", "result": "97%"}
{"SMILES": "N[C@H]1CCN(c2nccc(-c3cnn4ncccc34)n2)C1", "target": "Phosphatidylinositol 4,5-bisphosphate 3-kinase catalytic subunit alpha isoform (PIK3CA, Homo sapiens, UniProt P42336, I800L)", "observed": "binding", "tested at": "1 µM", "measurement": "remaining binding", "result": "100%"}
{"SMILES": "C/C=C/C(=O)CCCCCC(=O)N1CCN(c2nc(-c3cnc(N)nc3C(F)F)nc(N3CCOCC3)n2)CC1", "target": "PIK3CA", "observed": "cell-free assay", "technique": "TR-FRET", "measurement": "kinact", "result": "0.0153 s⁻¹"}
{"SMILES": "CN(C)c1ncnc(-c2ccc3nc(Nc4cc(CN5CCN(C(=O)CC(F)(F)F)CC5)ccn4)[nH]c3c2)c1Cl", "target": "PIK3CA E545K", "observed": "cell-free assay", "technique": "competition with immobilised ligand", "tested at": "1 µM", "measurement": "remaining binding", "result": "76%"}
{"SMILES": "C=CC(=O)N1CCC(C(=O)N(C)CCCC(=O)N2CCN(c3nc(-c4cnc(N)nc4C(F)F)nc(N4CCOCC4)n3)CC2)CC1", "target": "PIK3CA", "observed": "cell-free assay", "technique": "TR-FRET", "measurement": "kinact", "result": "0.000406 s⁻¹"}
{"SMILES": "CN(CCCC(F)(F)F)c1nccc(-c2cnn3ncccc23)n1", "target": "PIK3CA", "observed": "binding", "tested at": "1 µM", "measurement": "remaining binding", "result": "100%"}
{"SMILES": "O=c1nc(-c2ccccn2)sc2ccccc12", "target": "PIK3CA H1047Y", "observed": "cell-free assay", "technique": "competition with immobilised ligand", "tested at": "1 µM", "measurement": "remaining binding", "result": "94%"}
{"SMILES": "COc1cccc2c(NCc3ccccc3)nc(-n3c(N)nc4ccccc43)nc12", "target": "PIK3CA", "observed": "target engagement in cells", "mode": "inhibitor", "technique": "chemoproteomics", "tested at": "20 mM", "measurement": "inhibition", "result": "5.6%"}
{"SMILES": "c1cnn2ncc(-c3ccnc(N4CCC45COC5)n3)c2c1", "target": "PIK3CA E545K", "observed": "binding", "tested at": "1 µM", "measurement": "remaining binding", "result": "86%"}
{"SMILES": "CNC(=O)c1ccc(Nc2ncc(C(F)(F)F)c(NCc3nccnc3N(C)S(C)(=O)=O)n2)cc1", "target": "PIK3CA E545K", "observed": "cell-free assay", "technique": "competition with immobilised ligand", "tested at": "0.1 µM", "measurement": "remaining binding", "result": "100%"}
{"SMILES": "COc1ccnn2ncc(-c3ccnc(N(C)C)n3)c12", "target": "Phosphatidylinositol 4,5-bisphosphate 3-kinase catalytic subunit alpha isoform (PIK3CA, Homo sapiens, UniProt P42336, E545A)", "observed": "binding", "tested at": "1 µM", "measurement": "remaining binding", "result": "93%"}
{"SMILES": "CC(C)=CC(=O)CCCC(=O)N1CCN(c2nc(-c3cnc(N)nc3C(F)F)nc(N3CCOCC3)n2)CC1", "target": "PIK3CA", "observed": "ligand displacement", "technique": "TR-FRET", "measurement": "kinact/KI", "result": "3210 M⁻¹ s⁻¹"}
{"SMILES": "CN(C)c1nccc(-c2cnn3ncccc23)n1", "target": "PIK3CA H1047Y", "observed": "binding", "tested at": "1 µM", "measurement": "remaining binding", "result": "90%"}
{"SMILES": "Cn1nc(C(F)(F)F)cc1-c1cnc(N2CCc3cc(S(=O)(=O)Nc4c(F)cc(Cl)cc4F)cc(N4CCCC4=O)c32)nc1", "target": "PIK3CA H1047L", "observed": "cell-free assay", "technique": "competition with immobilised ligand", "tested at": "1 µM", "measurement": "remaining binding", "result": "94%"}
{"SMILES": "C=CC(=O)N(C)CCCCC(=O)N1CCN(c2nc(-c3cnc(N)nc3C(F)F)nc(N3CCOCC3)n2)CC1", "target": "PIK3CA", "observed": "ligand displacement", "technique": "TR-FRET", "measurement": "kinact", "result": "0.000127 s⁻¹"}
{"SMILES": "O=C(NC[C@@H]1[C@H]2CN(C(=O)OCc3cc(C(F)(F)F)cc(C(F)(F)F)c3)C[C@@H]12)c1ccc2[nH]nnc2c1", "target": "PIK3CA E542K", "observed": "cell-free assay", "technique": "competition with immobilised ligand", "tested at": "1 µM", "measurement": "remaining binding", "result": "75%"}
{"SMILES": "Cc1ccc(C(=O)Nc2ccc(CN3CCN(C)CC3)c(C(F)(F)F)c2)cc1C#Cc1cnc2cccnn12", "target": "PIK3CA E542K", "observed": "enzyme activity", "mode": "inhibitor", "tested at": "23.5 nM", "measurement": "remaining activity", "result": "96%"}
{"SMILES": "CC(C)CCn1c(SCC(=O)Nc2ccccc2C(F)(F)F)nc2nccnc2c1=O", "target": "PIK3CA", "observed": "enzyme activity", "mode": "inhibitor", "tested at": "10 µM", "measurement": "inhibition", "result": "< 20%"}
{"SMILES": "c1ccc(CNc2nc(N3CCOc4ccccc43)nc3c2CCCC3)cc1", "target": "PIK3CA", "observed": "target engagement in cells", "mode": "inhibitor", "technique": "chemoproteomics", "tested at": "20 mM", "measurement": "inhibition", "result": "28.5%"}
{"SMILES": "Cc1nccc(COC(=O)N2C[C@@H]3[C@@H](CNC(=O)c4ccc5[nH]nnc5c4)[C@@H]3C2)n1", "target": "PIK3CA H1047Y", "observed": "cell-free assay", "technique": "competition with immobilised ligand", "tested at": "1 µM", "measurement": "remaining binding", "result": "82%"}
{"SMILES": "C[C@@H]1CCN(c2nccc(-c3cnn4ncccc34)n2)C1", "target": "PIK3CA H1047L", "observed": "binding", "tested at": "1 µM", "measurement": "remaining binding", "result": "75%"}
{"SMILES": "Nc1ncnc2occ(-c3ccc(NC(=O)Nc4cc(C(F)(F)F)ccc4F)cc3)c12", "target": "Phosphatidylinositol 4,5-bisphosphate 3-kinase catalytic subunit alpha isoform (PIK3CA, Homo sapiens, UniProt P42336, Q546K)", "observed": "cell-free assay", "mode": "inhibitor", "tested at": "20 µM", "measurement": "remaining signal", "result": "72%"}
{"SMILES": "Cc1ccc(C(=O)NCc2ccsc2)cc1C#Cc1cn(C(C)C)c2ncnc(N)c12", "target": "Phosphatidylinositol 4,5-bisphosphate 3-kinase catalytic subunit alpha isoform, with p85 (PIK3CA, Homo sapiens, UniProt P42336, E542K)", "observed": "enzyme activity", "mode": "inhibitor", "tested at": "1 µM", "measurement": "activity vs control", "result": "100%"}
{"SMILES": "CN(C)CC#Cc1ccc(OCCCc2sc(N3CCc4cccc(C(=O)Nc5nc6ccccc6s5)c4C3)nc2C(=O)O)c(F)c1", "target": "Phosphatidylinositol 4,5-bisphosphate 3-kinase catalytic subunit alpha isoform (PIK3CA, Homo sapiens, UniProt P42336, M1043I)", "observed": "cell-free assay", "technique": "competition with immobilised ligand", "tested at": "1 µM", "measurement": "remaining binding", "result": "96%"}
{"SMILES": "C=CC(=O)NCCCCC(=O)N1CCN(c2nc(-c3cnc(N)nc3C(F)F)nc(N3CCOCC3)n2)CC1", "target": "PIK3CA", "observed": "cell-free assay", "technique": "TR-FRET", "measurement": "kinact/KI", "result": "16400 M⁻¹ s⁻¹"}
